Assay outcomes as filed in PubChem BioAssay.
In the library only some 4.8% were active in any assay of this set; here they are far more common.
FLuc inh counter – firefly luciferase enzyme inhibitors, primary screen, artefact control for luciferase-based inhibitor screens, biochemical, luminescence, ATPLite; Luciferin 4-monooxygenase (Photinus pyralis), P08659; 10 min; inhibition, % at 10 µM; 1.5% of 200,000 active;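 active means inhibition above about 50% when tested at 10 µM, limit read from the data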
Target sequence (P08659 whole entry, looked up): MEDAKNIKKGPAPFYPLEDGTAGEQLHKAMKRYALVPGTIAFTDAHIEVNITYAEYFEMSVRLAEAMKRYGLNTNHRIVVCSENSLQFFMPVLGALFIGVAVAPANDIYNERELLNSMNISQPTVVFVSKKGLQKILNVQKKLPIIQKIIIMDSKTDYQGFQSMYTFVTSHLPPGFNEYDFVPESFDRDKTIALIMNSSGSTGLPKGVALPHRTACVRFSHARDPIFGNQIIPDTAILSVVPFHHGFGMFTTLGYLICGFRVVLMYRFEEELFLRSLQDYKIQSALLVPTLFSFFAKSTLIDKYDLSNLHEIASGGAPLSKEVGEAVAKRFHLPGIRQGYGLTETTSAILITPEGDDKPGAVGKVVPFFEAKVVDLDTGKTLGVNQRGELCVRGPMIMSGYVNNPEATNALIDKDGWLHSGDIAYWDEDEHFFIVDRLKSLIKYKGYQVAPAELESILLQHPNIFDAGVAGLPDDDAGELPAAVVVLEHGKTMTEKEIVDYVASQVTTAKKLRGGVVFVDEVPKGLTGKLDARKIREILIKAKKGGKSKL
APP 5'UTR act – activators of APP 5'UTR luciferase reporter, primary screen, SH-SY5Y cells. SH-SY5Y APP 5'UTR luciferase reporter, luminescence; zero percent = DMSO vehicle wells. activation, % at 2 µM. 1% of 190,000 active. AID 1276, 2008;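 active means activation above a set limit, based on mean plus 3 SD of controls, cut at about 140% in these data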
APP 5UTR inh – inhibitors of APP translation via 5'UTR reporter, primary screen, APP 5'UTR luciferase, SH-SY5Y cells; SH-SY5Y APP 5'UTR-luciferase reporter, luminescence; AID 1285, 2008; 0.82% of 190,000 active; inhibition, % at 2 µM;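 active means inhibition above a set limit, derived from the sample mean plus 3 SD, cut at about 45% in these data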
STAT1 act – STAT1 signaling activators, primary screen, cell-based, HTS, luciferase reporter | NIH 3T3 STAT1-luciferase reporter, IFN-gamma, luminescence; 100% = IFN-gamma alone, no compound | activation (% of control), % at 5.5 µM | 2.6% of 200,000 active | AID 932, 2007;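 active means activation above the screen-wide mean activation plus 3 SD, cut at about 130% in these data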
NF-kB expr up – activators of NF-kB expression in neurons, primary screen, cell-based, HTS; human neuronal cells, NF-kB reporter expression; hits give high values; fold change at 12.5 µM; 1.6% of 190,000 active; in the data active means fold change above about 3.3
FLuc act counter – FLuc activators, initial screening, artefact control for FLuc-dependent activation tests, biochemical, ATPlite luminescence. AID 1027, 2008. 200,000 tested, under 10 active. activation factor at 10 µM. Luciferin 4-monooxygenase (Photinus pyralis), P08659. ATPlite luciferase biochemical, 10 min; 0 = ATP-free wells, 1 = DMSO control;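 active means luciferase activation factor, scaled between plate controls, of at least 2 with compound at 10 µM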
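test system = cell-free luciferase reagent | medium = PBS as buffer for the ATP substrate | dosing = test compounds dosed from 2 mM stocks in 100% DMSO | incubation = 10 min at ambient temperature | detection = luminescence measurement of luciferase light output | benchmarks = low control with PBS replacing ATP, high control enzyme plus ATP without compound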
Numbers stand for hits; n = inactive; x = no result shown.

SMILES	FLuc inh counter	APP 5'UTR act	APP 5UTR inh	STAT1 act	NF-kB expr up	FLuc act counter
CC(=O)Nc1sc(C)c(C)c1C(=O)OC1CCOC1=O (stereo not given)	n	n	n	n	n	n
CCN(CC)CCNC(=O)c1ccc(Cl)c(S(=O)(=O)Nc2ccc(Cl)cc2)c1	n	n	59.9	n	n	n
COc1cccc(NC(=S)/C(=C(\[O-])c2ccc([N+](=O)[O-])cc2)[n+]2ccccc2)c1	n	n	n	n	n	n
O=S(=O)(/C=C/c1ccccc1)N1CCN(Cc2ccccc2)CC1	n	n	n	n	n	n
NC(=O)c1ccc2nc(NC(=O)c3ccc(N)cc3)sc2c1	n	n	n	142.2	n	n
Cc1ccc(S(=O)(=O)NNC(=O)c2csnn2)cc1	n	n	n	n	n	n
O=C(O)c1cccnc1Nc1ccc(Cl)cc1	n	n	n	142.7	n	n
CN(C)c1ccc(NC(=O)c2cccc(C(=O)Nc3ccc(N(C)C)cc3)n2)cc1	56	n	n	n	n	n
COc1ccc(Cc2n[nH]c(=S)n2N)cc1OC	n	n	n	n	n	n
COc1ccc(CCNC(=O)COC(=O)CCC(=O)c2ccc(F)cc2)cc1	n	n	n	n	n	n
O=C(CCC(=O)OCC(F)(F)C(F)F)Nc1ccccc1F	n	n	n	n	n	n
Cc1ccc(OCCN2C(=O)C(=O)c3cc(C)ccc32)cc1	n	n	84	n	n	n
CCC(=O)Nc1cccc(NC(=S)NC(=O)c2ccc(C)cc2)c1	n	n	n	145	n	n
C=CCNC(=O)COC(=O)c1ccc(Cl)c(S(=O)(=O)N(Cc2ccccc2)c2ccccc2)c1	n	n	n	n	n	n
COc1cccc(-c2cn3nc(C)c(C)nc3n2)c1	n	141	n	n	n	n
CN(C)CC(O)CN1C(=O)NC(C)(C)C1=O (stereo not given)	n	n	n	n	n	n
CC1CCCCC12NC(=O)N(CC(=O)NC(=O)Nc1ccc3c(c1)OCCO3)C2=O (stereo not given)	n	n	n	132	n	n
CCCc1cc2c(=O)c(-c3ccc4c(c3)OCCO4)coc2cc1OC(=O)c1ccco1	n	n	n	n	n	n
COC(=O)Cc1ccc(NC(=S)NN2CCOCC2)cc1	n	n	n	n	n	n
O=C(Nc1ncc(Cc2cccc(Cl)c2Cl)s1)C1CCCO1 (stereo not given)	n	n	n	144	n	n
CC(=O)Nc1ccc(NC(=O)c2ccco2)cc1	n	n	n	n	n	n
COc1ccccc1Nc1ccncc1[N+](=O)[O-]	n	n	n	n	n	n
O=C(CSc1nc2ccccc2o1)Nc1nc2ccc(Br)cc2s1	n	n	n	n	n	n
Nc1c(C(=O)Nc2ccc(F)cc2)sc(=S)n1-c1ccccc1F	n	n	n	130.9	n	n
CCOC(=O)c1ccc2nc(Nc3nc4ccc(F)cc4s3)sc2c1	n	n	n	n	n	n
SMILES	FLuc inh counter	APP 5'UTR act	APP 5UTR inh	STAT1 act	NF-kB expr up	FLuc act counter
CC(=O)c1ccc(NC(=O)/C(=C\c2ccccc2)NC(=O)/C=C/c2ccccc2)cc1	n	n	n	n	n	n
COc1ccc(Cn2c(=O)[nH]c3cc(C(=O)NCCc4ccc(S(N)(=O)=O)cc4)ccc3c2=O)cc1	n	n	n	n	n	n
COc1ccc(/C=C/c2noc(-c3ccccc3O)n2)cc1	54	n	n	n	n	n
COc1ccc(C(=O)Nc2ccc(N3CCN(C(=O)c4ccccc4)CC3)cc2)cc1[N+](=O)[O-]	n	n	n	n	n	n
COc1ccc(C(=O)c2cc([N+](=O)[O-])ccc2N2CCN(C)CC2)cc1	n	n	64.6	n	n	n
CCc1ccc(NC(=O)c2cnn(-c3ccccc3)c2C2CCNCC2)cc1	n	n	n	n	n	n
O=c1cc(-c2ccncc2)oc2ccccc12	n	n	n	n	n	n
CCc1cc2c(=O)n(Cc3ccco3)c(SCC(=O)N(C)C3CCS(=O)(=O)C3)nc2s1 (stereo not given)	n	n	n	n	n	n
CC1CCCC(C)N1C(=O)CSc1nnc(C2CCCCC2)o1 (stereo not given)	n	n	n	n	n	n
COC(=O)c1nn(-c2ccc3c(c2)OCO3)cc1O	n	n	n	n	n	n
COc1ccc(C)cc1N(C(=O)c1ccccc1F)c1nc2ccccc2s1	n	n	n	n	n	n
O=C(COC(=O)c1ccccn1)c1ccc(Br)cc1	63	n	n	n	n	n
Cc1nn(-c2nc3ccccc3s2)c(N)c1-c1ccccc1	52.2	n	n	143.1	7.63	n
COc1cccc(-c2cc(=O)c3cc(NC(=O)c4ccc(Cl)cc4)ccc3[nH]2)c1	n	n	78.0	n	n	n
CCc1ccc(NC(=S)Nc2cc(OC)c(NC(=O)C(C)C)cc2OC)cc1	n	n	n	n	n	n
CCn1c(C)nc2cc(-c3nc4n(n3)Cc3ccccc3-4)ccc21	98.2	n	84.7	n	n	n
COC(=O)c1ccc(OS(=O)(=O)N(C)C)cc1	n	n	n	130	n	n
Cc1ccc(CSc2ncnc3ccccc23)cc1	n	n	n	n	n	n
Cc1csc(SCC(=O)Nc2ncc(Cl)c(C)c2Cl)n1	n	n	n	n	n	n
CCOC(=O)c1cc[n+](CC(=O)c2ccc(F)cc2)cc1	n	n	n	n	n	n
CN(C)CC(C(=O)c1ccccc1)c1ccccc1 (stereo not given)	n	n	94	n	n	n
CCNC(=O)Nc1nc2ccccc2s1	n	n	n	146	n	n
COc1nccc(-c2ccc(F)cc2)c1C#N	n	n	n	n	n	n
CC(=O)c1cccc(NC(=S)NC(=O)c2ccccc2Cl)c1	n	n	n	n	n	n
CCOc1ccc(-n2ccnc2SCC(=O)Nc2cc(C)on2)cc1	n	n	n	n	n	n
C#CCSc1nnc(-c2ccc(C)cc2)o1	56	n	n	129	3.7	n
Nc1nc(-c2ccccc2)nn1S(=O)(=O)c1ccccc1	n	n	n	n	n	n
CCOc1ccc(C(=O)Nc2nnn(CC)n2)cc1	60.5	n	n	n	n	n
Cc1cc(N2CCCC2)ccc1/C=C1/C(=O)N(C)C(=S)N1C	n	n	n	n	n	n
S=c1[nH]ncn1/N=C/c1ccc(N2CCOCC2)cc1	86.7	x	x	n	n	n
